Measurements from ChEMBL document CHEMBL1126655, “Synthesis and antiviral activity of novel isonucleoside analogs” (J Med Chem, 1993).

Assays:
Human betaherpesvirus 5 = test: Antiviral activity against Human cytomegalovirus (AD169 strain); assay type: functional; conditions: read-out: ID50 (the source's name)
Outline: (§1)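 WI-38 monolayers were infected, with virus adsorbed for 1–2 h. They were then overlaid with EMEM maintenance medium (1% carboxymethyl cellulose, 2.5% FBS) containing duplicate drug dilutions. Monolayers were stained after 4–6 days at 37 °C. ID50 was taken as the concentration giving 50% plaque reduction versus virus controls. Titrations were done in duplicate.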

Human alphaherpesvirus 1 [1] = test: Antiviral activity against Herpes simplex virus-1 (Schooler strain); assay type: functional; conditions: read-out: ID50 (the source's name); outline: as §1
Human alphaherpesvirus 3 [2] = test: Antiviral activity against Varicella zoster virus (Ellen strain); assay type: functional; conditions: read-out: ID50 (the source's name); outline: as §1
WI-38 = test: Tested for growth inhibition against WI-38 cells; assay type: functional; conditions: Homo sapiens, read-out: ID50 (the source's name)
Outline: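 WI-38 cells seeded at 1.2 × 10^6 per well, incubated overnight at 37 °C, then refed with growth medium (EMEM, 10% FBS) holding serial drug dilutions or none, for 3 more days at 37 °C. Quadruplicate cultures per concentration trypsinized and counted daily for viable cells by trypan blue exclusion.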

Vaccinia virus = test: Antiviral activity against vaccinia virus (CL strain); assay type: functional; conditions: Orthopoxvirus vaccinia; read-out: ID50 (the source's name)
[3] = Antiviral activity against Herpes simplex virus-1 (KOS strain); assay type: functional; conditions: Human alphaherpesvirus 1; read-out: ID50 (the source's name); outline: as §1
Human alphaherpesvirus 1 [4] = test: Antiviral activity against Herpes simplex virus-1 (thymidine kinase deficient strains isolated as BVaraU resistant mutants of HSV-1 (KOS)); assay type: functional; conditions: read-out: ID50 (the source's name); outline: as §1
[5] = test system: Cercopithecine alphaherpesvirus 9; test: Antiviral activity against Simina varicella virus (G815 strain); assay type: functional; conditions: read-out: ID50 (the source's name)
Outline: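 Simian varicella virus G815 was grown from infected Vero cells and assayed by plaque reduction on Vero monolayers. Virus was adsorbed 1–2 h, then overlaid with EMEM (1% carboxymethyl cellulose, 2.5% FBS) containing duplicate drug dilutions. Staining was after 4–6 days at 37 °C. ID50 was the concentration giving 50% plaque reduction versus virus controls.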

Human alphaherpesvirus 3 [6] = test: Antiviral activity against Varicella zoster virus (Kanno-Kohmura thymidine kinase deficient strain); assay type: functional; conditions: read-out: ID50 (the source's name); outline: as §1
Human alphaherpesvirus 3 [7] = test: Antiviral activity against Varicella zoster virus (Ito strain); assay type: functional; conditions: read-out: ID50 (the source's name); outline: as §1
Human alphaherpesvirus 3 [8] = test: Antiviral activity against Varicella zoster virus (Oka strain); assay type: functional; conditions: read-out: ID50 (the source's name); outline: as §1
Human alphaherpesvirus 3 [9] = test: Antiviral activity against Varicella zoster virus (ppIIa strain); assay type: functional; conditions: read-out: ID50 (the source's name); outline: as §1
Human alphaherpesvirus 3 [10] = test: Antiviral activity against Varicella zoster virus (9021 strain); assay type: functional; conditions: read-out: ID50 (the source's name); outline: as §1
Human alphaherpesvirus 2 = test: Antiviral activity against Herpes simplex virus-2 (thymidine kinase deficient strains isolated as BVaraU resistant mutants of HSV-1 (KOS)); assay type: functional; conditions: read-out: ID50 (the source's name)
Mus musculus [11] = test: Protective dose against Herpes simplex virus type type -1 infection in mice at 200 mg/kg; assay type: functional; conditions: read-out: PD50
Outline: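 Female Swiss-Webster mice (20–23 g), 10 per group, infected intraperitoneally with 10^3 PFU HSV-1 strain Schooler (Vero freeze-thaw extract) in 0.3% BSA-PBS. Subcutaneous dosing in PBS twice daily from 1 h postinfection for 5 days, 12.5–200 mg/kg/day. Survival scored over 21 days; PD50 from survival by probit analysis.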

Mus musculus [12] = test: Protective dose against Herpes simplex virus type type -2 infection in mice at 200 mg/kg; assay type: functional; conditions: read-out: PD50
Outline: (§2)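 Female Swiss-Webster mice (20–23 g), 10 per group, infected intraperitoneally with 10^6 PFU HSV-2 strain Curtis (Vero freeze-thaw extract) in 0.3% BSA-PBS. Drug given subcutaneously in PBS twice daily from 1 h postinfection for 5 days, doses 12.5–200 mg/kg/day. Survival followed 21 days; PD50 by probit analysis; mean day of death by Student's t-test versus placebo.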

Mus musculus [13] = test: Number of survivors against Herpes simplex virus type-2 infection in mice at 25 mg/kg/day; assay type: functional
Outline: (§3)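 Female Swiss-Webster mice (20–23 g, 10 per group) were infected ip with 10^6 PFU HSV-2 Curtis in 0.3% BSA-PBS. Dosing was sc twice daily in PBS from 1 h postinfection for 5 days. Survival was recorded over 21 days. Mean day of death was computed for dead mice and compared with placebo-treated infected controls by Student's t-test.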

Mus musculus [14] = test: Number of survivors against Herpes simplex virus type-2 infection in mice at 50 mg/kg/day; assay type: functional; outline: as §2
Mus musculus [15] = test: Number of survivors against Herpes simplex virus type-1 infection in mice at 100 mg/kg/day; assay type: functional
Outline: (§4)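 Female Swiss-Webster mice (20–23 g, 10 per group) were infected ip with 10^3 PFU HSV-1 Schooler in 0.3% BSA-PBS. Drug was given sc twice daily in PBS, starting 1 h postinfection, for 5 days. Survival was followed for 21 days. Mean day of death of dead animals was compared with placebo-treated infected controls by Student's t-test.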

Mus musculus [16] = test: Number of survivors against Herpes simplex virus type-1 infection in mice at 12.5 mg/kg/day; assay type: functional; outline: as §4
Mus musculus [17] = test: Number of survivors against Herpes simplex virus type-1 infection in mice at 200 mg/kg/day; assay type: functional; outline: as §4
Mus musculus [18] = test: Number of survivors against Herpes simplex virus type-1 infection in mice at 25 mg/kg/day; assay type: functional; outline: as §4
Mus musculus [19] = test: Number of survivors against Herpes simplex virus type-1 infection in mice at 50 mg/kg/day; assay type: functional; outline: as §4
Mus musculus [20] = test: Number of survivors against Herpes simplex virus type-2 infection in mice at 100 mg/kg/day; assay type: functional; outline: as §3
Mus musculus [21] = test: Number of survivors against Herpes simplex virus type-2 infection in mice at 12.5 mg/kg/day; assay type: functional; outline: as §3
Mus musculus [22] = test: Number of survivors against Herpes simplex virus type-2 infection in mice at 150 mg/kg/day; assay type: functional; outline: as §3
Mus musculus [23] = test: Number of survivors against Herpes simplex virus type-2 infection in mice at 200 mg/kg/day; assay type: functional; outline: as §3
Mus musculus [24] = test: Day of death in lethal test against herpes simplex virus type-1 at 100 mg/kg/day (mean day of death +/-SD); assay type: ADME, organism-based; conditions: in vivo; outline: as §4
Mus musculus [25] = test: Day of death in lethal test against herpes simplex virus type-1 at 12.5 mg/kg/day (mean day of death +/-SD); assay type: ADME, organism-based; conditions: in vivo; outline: as §4
Mus musculus [26] = test: Day of death in lethal test against herpes simplex virus type-1 at 200 mg/kg/day (mean day of death +/-SD); assay type: ADME, organism-based; conditions: in vivo; outline: as §4
Mus musculus [27] = test: Day of death in lethal test against herpes simplex virus type-1 at 25 mg/kg/day (mean day of death +/-SD); assay type: ADME, organism-based; conditions: in vivo; outline: as §4
Mus musculus [28] = test: Day of death in lethal test against herpes simplex virus type-1 at 50 mg/kg/day (mean day of death +/-SD); assay type: ADME, organism-based; conditions: in vivo; outline: as §4
Mus musculus [29] = test: Day of death in lethal test against herpes simplex virus type-2 at 100 mg/kg/day (mean day of death +/-SD); assay type: ADME, organism-based; conditions: in vivo; outline: as §3
Mus musculus [30] = test: Day of death in lethal test against herpes simplex virus type-2 at 12.5 mg/kg/day (mean day of death +/-SD); assay type: ADME, organism-based; conditions: in vivo; outline: as §3
Mus musculus [31] = test: Day of death in lethal test against herpes simplex virus type-2 at 200 mg/kg/day (mean day of death +/-SD); assay type: ADME, organism-based; conditions: in vivo; outline: as §3
Mus musculus [32] = test: Day of death in lethal test against herpes simplex virus type-2 at 150 mg/kg/day (mean day of death +/-SD); assay type: ADME, organism-based; conditions: in vivo; outline: as §3
Mus musculus [33] = test: Number of survivors against Herpes simplex virus type-1 infection in mice at 150 mg/kg/day; assay type: functional; outline: as §4

SMILES: O=c1ccn([C@@H]2CO[C@H](CO)[C@H]2CO)c(=O)[nH]1
- IC50 (Human betaherpesvirus 5): > 410 µM
- IC50 (Human alphaherpesvirus 1 [1]): > 410 µM
- IC50 (Human alphaherpesvirus 3 [2]): 100 µM

SMILES: Nc1ccn([C@@H]2CO[C@H](CO)[C@H]2CO)c(=O)n1
- IC50 (Human betaherpesvirus 5): 100 µM
- IC50 (Human alphaherpesvirus 1 [1]): 40 µM
- IC50 (WI-38): 160 µM
- IC50 (Vaccinia virus): 400 µM
- IC50 (Human alphaherpesvirus 3 [2]): 0.4 µM

SMILES: Cc1cn([C@@H]2CO[C@H](CO)[C@H]2CO)c(=O)nc1N
- IC50 (Human betaherpesvirus 5): > 390 µM
- IC50 (Human alphaherpesvirus 1 [1]): 390 µM
- IC50 (Human alphaherpesvirus 3 [2]): 200 µM

SMILES: O=c1[nH]c(=O)n([C@@H]2CO[C@H](CO)[C@H]2CO)cc1/C=C/Br
- IC50 (Human betaherpesvirus 5): > 290 µM
- IC50 [3]: 3 µM
- IC50 (Human alphaherpesvirus 1 [1]): 3 µM
- IC50 (Human alphaherpesvirus 1 [4]): > 290 µM
- IC50 [5]: 30 µM
- IC50 (Human alphaherpesvirus 3 [6]): > 300 µM
- IC50 (WI-38): > 800 µM
- IC50 (Vaccinia virus): > 290 µM
- IC50 (Human alphaherpesvirus 3 [2]): 0.1 µM
- IC50 (Human alphaherpesvirus 3 [7]): 0.06 µM
- IC50 (Human alphaherpesvirus 3 [8]): 3 µM
- IC50 (Human alphaherpesvirus 3 [9]): 0.3 µM
- IC50 (Human alphaherpesvirus 3 [10]): 0.5 µM

SMILES: Nc1nc2c(ncn2COCCO)c(=O)[nH]1 [ACYCLOVIR]
- IC50 (Human betaherpesvirus 5): 40 µM
- IC50 (Human alphaherpesvirus 2): > 440 µM
- IC50 [3]: 2 µM
- IC50 (Human alphaherpesvirus 1 [1]): 0.9 µM
- IC50 (Human alphaherpesvirus 1 [4]): > 440 µM
- ED50 (Mus musculus [11]): > 200 mg/kg/day
- ED50 (Mus musculus [12]): > 200 mg/kg/day
- Survivors (Mus musculus [13]): 0
- Survivors (Mus musculus [14]): 1
- Survivors (Mus musculus [15]): 2
- Survivors (Mus musculus [16]): 0
- Survivors (Mus musculus [17]): 2
- Survivors (Mus musculus [18]): 3
- Survivors (Mus musculus [19]): 1
- Survivors (Mus musculus [20]): 2
- Survivors (Mus musculus [21]): 0
- Survivors (Mus musculus [22]): 4
- Survivors (Mus musculus [23]): 5
- Mean day of death (Mus musculus [24]): 9.3
- Mean day of death (Mus musculus [25]): 8.3
- Mean day of death (Mus musculus [26]): 14
- Mean day of death (Mus musculus [27]): 7.8
- Mean day of death (Mus musculus [28]): 9
- Mean day of death (Mus musculus [29]): 13.5
- Mean day of death (Mus musculus [30]): 10
- Mean day of death (Mus musculus [31]): 13
- IC50 [5]: 100 µM
- IC50 (Human alphaherpesvirus 3 [6]): 100 µM
- IC50 (WI-38): > 800 µM
- IC50 (Human alphaherpesvirus 3 [2]): 4 µM
- IC50 (Human alphaherpesvirus 3 [7]): 2 µM
- IC50 (Human alphaherpesvirus 3 [8]): 4 µM
- IC50 (Human alphaherpesvirus 3 [9]): 4 µM
- IC50 (Human alphaherpesvirus 3 [10]): 2 µM
- Mean day of death (Mus musculus [32]): 13
- Survivors (Mus musculus [33]): 2
